1 compound from ChEMBL document CHEMBL3596186, “Synthesis and biological evaluation of diarylthiazole derivatives as antimitotic and antivascular agents with potent antitumor activity” (Bioorg Med Chem, 2015) can be followed below.

Data set [1] concerns HepG2. Put plainly: Cell cycle arrest in human HepG2 cells assessed as accumulation at S phase at 0.2 uM after 24 hrs by flow cytometry (reference value: 23.97%). It counts as functional. On the technique in general: Flow cytometry measures light scatter and fluorescence of single cells or particles in a stream.
The subject of data set [2] is HepG2. Description: Induction of apoptosis in human HepG2 cells assessed as necrotic cells at 1 uM after 24 hrs by annexin V/propidium iodide staining-based flow cytometry (reference value: 1.59%). In kind it is functional.
In data set [3] the test system is HepG2. Description: Cell cycle arrest in human HepG2 cells assessed as accumulation at S phase at 1 uM after 24 hrs by flow cytometry (reference value: 23.97%). In kind it is functional.
For data set [4], the system named is HepG2. Description: Induction of apoptosis in human HepG2 cells assessed as early apoptotic cells at 0.2 uM after 24 hrs by annexin V/propidium iodide staining-based flow cytometry (reference value: 0.87%). In kind it is functional.
Data set [5] relates to Mus musculus. Description: Toxicity in Balb/c athymic nude mouse xenografted with human HCT116 cells assessed as loss in body weight at 20 to 50 mg/kg, ip administered daily. The following applies: in vivo. In kind it is organism-based, HCT-116. In short, it runs like this:
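Female Balb/C athymic nude mice, 5-6 weeks old, implanted s.c. in the right flank with cells in HBSS. Once tumours reached about 100 mm3, mice were randomized (6 per group) to vehicle, 5-FU 10 mg/kg, or test agent 20 or 50 mg/kg i.p. daily. Body weight was recorded every two days.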
For orientation: Xenograft models place foreign cells or tissue in a host animal.

The subject of data set [6] is HUVEC. Description: Antimigratory activity against HUVEC after 24 hrs by phase contrast microscopy. In kind it is functional, cell-based. The following applies: Homo sapiens. In short, it runs like this: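 HUVEC monolayers grown overnight in 6-well plates, scratched with pipet tips, washed twice with PBS, then given fresh EBM2 with vehicle or compound. Imaged by phase contrast at 0 and 24 h (100×). Migrated cells counted manually in 3 separate fields; mean ± SD from three fields.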

A further data set concerns SK-OV-3. Put plainly: Antitumor activity against human SKOV3 cells xenografted in Balb/c athymic nude mouse assessed as tumor growth inhibition at 50 mg/kg, ip administered daily after 42 days. In kind it is functional. The following applies: SK-OV-3, ip, 1008 h, read-out: TGI.
Data set [7] concerns HUVEC. Put plainly: Antivascular activity against HUVEC assessed as inhibition of tube formation after 8 hrs by Matrigel assay. It counts as functional, cell-based. The following applies: Homo sapiens. Put shortly:
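Wells of prechilled plates coated with Matrigel and solidified 45 min at 37 °C. HUVECs (1 × 10^4) in EBM-2 containing compound (125-500 nM) seeded onto the gel and incubated 8 h at 37 °C. Capillary networks photographed at 100×; tubule numbers and line lengths counted manually.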

The test system of data set [8] is Mus musculus. Put plainly: Toxicity in Balb/c athymic nude mouse xenografted with human SKOV3 cells assessed as change in feeding and animal behavior at 20 to 50 mg/kg, ip administered daily. In kind it is organism-based, SK-OV-3. The following applies: in vivo.
The test system of data set [9] is HepG2. Description: Antimitotic activity in human HepG2 cells assessed as demolishment of microtubule at 0.5 uM after 24 hrs by DAPI staining-based immmunofluorescence assay. In kind it is functional, cell-based. Put shortly: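 HepG2 cells seeded in 6-well plates and treated with compound. Fixed in 4% paraformaldehyde, permeabilized with 0.5% Triton X-100 in PBS, blocked 30 min in 5% goat serum at room temperature. Stained with monoclonal anti-α-tubulin 1 h at room temperature, then fluorescent secondary antibody, nuclei labelled with DAPI. Viewed by fluorescence microscopy.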

Another data set concerns the target Tubulin (Homo sapiens) (UniProt P68371+Q9H4B7+P0DPH7+P68366+Q13509+Q71U36+P04350+Q3ZCM7+P07437+P68363+Q9BQE3+Q6PEY2+Q13885+Q9BVA1+Q9BUF5). Put plainly: Binding affinity to tubulin in human HepG2 cells at 5 uM after 4 hrs by EBI competition assay. In kind it is cell-based. Put shortly:
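HepG2 cells seeded at 500,000 cells/well, allowed to adhere, then treated with compound for 4 h. EBI added at 100 µM for 1.5 h. Cell extracts (about 20 µg protein) run on 10% SDS-PAGE, blotted to PVDF, probed with anti-β-tubulin, detected by ECL with GAPDH as loading control. Read-out is loss of the faster-migrating β-tubulin–EBI adduct band.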

The test system of data set [10] is HCT-116. Description: Induction of apoptosis in human HCT116 cells assessed as late apoptotic cells at 0.5 uM after 24 hrs by annexin V/propidium iodide staining-based flow cytometry (reference value: 1.71%). It counts as functional. Put shortly:
(§1)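 HCT116 cells treated with compound or DMSO for 24 or 48 h, trypsinized, washed twice in PBS and dual-stained with annexin-V and PI. Analysed by flow cytometry: early apoptotic cells scored as annexin-V+/PI−, late apoptotic cells as annexin-V+/PI+.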

The subject of data set [11] is HCT-116. Put plainly: Cell cycle arrest in human HCT116 cells assessed as accumulation at S phase at 0.2 uM after 24 hrs by flow cytometry (reference value: 25.66%). In kind it is functional.
The nature of data set [12]: Inhibition of pig microtubule polymerization after 30 mins by turbidimetric assay. More on the design: species or system Sus scrofa. Put shortly: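 Porcine-brain MAP-rich tubulin at 3 mg/mL preincubated 30 min at 4 °C in 0.1 M PIPES pH 6.9, 2 mM MgCl2, 0.5 mM EGTA. Compounds added 2 min before the run, then 1 mM GTP. Turbidity followed kinetically at 340 nm at 37 °C; assembly IC50 derived by Hamel's method.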

For data set [13], the system named is HepG2. Description: Induction of apoptosis in human HepG2 cells assessed as necrotic cells at 0.2 uM after 24 hrs by annexin V/propidium iodide staining-based flow cytometry (reference value: 1.59%). It counts as functional.
In data set [14] the test system is HepG2. Put plainly: Induction of apoptosis in human HepG2 cells assessed as early apoptotic cells at 0.2 uM after 48 hrs by annexin V/propidium iodide staining-based flow cytometry (reference value: 0.87%). It counts as functional.
In data set [15] the test system is HepG2. Put plainly: Induction of apoptosis in human HepG2 cells assessed as viable cells at 0.5 uM after 48 hrs by annexin V/propidium iodide staining-based flow cytometry (reference value: 89.8%). In kind it is functional. The following applies: HepG2, 48 h, read-out: Activity.
For data set [16], the system named is HCT-116. Put plainly: Induction of apoptosis in human HCT116 cells assessed as necrotic cells at 1 uM after 48 hrs by annexin V/propidium iodide staining-based flow cytometry (reference value: 3.49%). It counts as functional.
The subject of data set [17] is HepG2. Put plainly: Induction of apoptosis in human HepG2 cells assessed as late apoptotic cells at 0.2 uM after 24 hrs by annexin V/propidium iodide staining-based flow cytometry (reference value: 3.74%). In kind it is functional.
Data set [18] deals with HCT-116. Put plainly: Induction of apoptosis in human HCT116 cells assessed as viable cells at 1 uM after 24 hrs by annexin V/propidium iodide staining-based flow cytometry (reference value: 92%). It counts as functional. The following applies: HCT-116, 24 h, read-out: Activity.
Data set [19] deals with HCT-116. Description: Induction of apoptosis in human HCT116 cells assessed as early apoptotic cells at 1 uM after 48 hrs by annexin V/propidium iodide staining-based flow cytometry (reference value: 2.83%). In kind it is functional. Put shortly: as §1
For data set [20], the system named is HCT-116. Put plainly: Induction of apoptosis in human HCT116 cells assessed as late apoptotic cells at 1 uM after 24 hrs by annexin V/propidium iodide staining-based flow cytometry (reference value: 1.71%). In kind it is functional.
Data set [21] concerns HepG2. Description: Induction of apoptosis in human HepG2 cells assessed as late apoptotic cells at 0.5 uM after 48 hrs by annexin V/propidium iodide staining-based flow cytometry (reference value: 3.74%). It counts as functional.
A short description of data set [22]: Antiproliferative activity against human HCC827 cells after 48 hrs by MTT assay. The following applies: HCC827, 48 h. In kind it is functional, cell-based.

Calls of active or inactive are those of the source. The calls are words filed in the database; no cut-off is given here.

As a reminder, the IC50 is the concentration needed to halve the response being measured. Low values mean inhibition by little substance, high ones a need for much substance. For the compound `CCOc1ccc(-c2nc(N)sc2-c2cc(OC)c(OC)c(OC)c2)cc1`, the Activity was 29.88% with HepG2 [1]; 0.79% in the data set with HepG2 [2]; 7.43% in the data set on HepG2 [3]; 10.08% in the data set with HepG2 [4]; “Toxic” in the data set with Mus musculus [5]; “Dose-dependent effect” in the data set on HUVEC [6]. For the same compound, the Activity entry with HUVEC [7] was “Dose-dependent effect”; in the data set with Mus musculus [8] it was “Non-toxic”; in the data set with HCT-116 [10], 10.8%; in the data set on HCT-116 [11], 22%; in the data set with HepG2 [13] it was 0.95%; in the data set on HepG2 [14], 66.6%. In addition, the Activity is recorded as 4.06% in the data set with HCT-116 [16]; 6.51% in the data set with HepG2 [17]; 43.1% in the data set on HCT-116 [19]; 17.1% with HCT-116 [20]; 4.38% in the data set on HepG2 [21]. For the same compound, the inhibition in vivo at 50 mg/kg in the data set with SK-OV-3 was found to be 72.7%. Moreover, in the data set on HepG2 [9], the result was Active. Further, the outcome at Tubulin (Homo sapiens) was inactive. Also, the IC50 in [12] was determined as 2740 nM; in data set [22], 97 nM. Moreover, the viability at 0.5 µM with HepG2 [15] was determined as 29.6%. In addition, the viability at 1 µM with HCT-116 [18] amounted to 62.1%.
